pIC50: −log10 of the molar value. Values after ≈ are worked out from the molar mass of the structure shown.
Experiments:
[1] = WHO-TDR: Cytotoxicity; format: toxicity, cell-based; conditions: human, MRC5 cells
Plasmodium falciparum K1 = test: WHO-TDR: Malaria; format: functional, organism-based, Homo sapiens; conditions: Erythrocyte
Method in brief: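 This whole-organism screen covered 10,000 drug-likeness-filtered and reactive-group-filtered compounds from Life Chemicals. The target was the Plasmodium falciparum K1 strain in human red blood cells, and the readout was antiplasmodial IC50.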

Trypanosoma cruzi = test: WHO-TDR: Chagas disease; format: functional, organism-based, Homo sapiens; conditions: MRC5
Method in brief: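 Whole-organism screen of a 10,000-compound diverse library from Life Chemicals, filtered for drug-likeness and reactive groups, against intracellular amastigotes of Trypanosoma cruzi Tulahuen CL2 beta-galactosidase strain grown in MRC-5SV2 human lung fibroblast host cells. The assay followed previously published standard procedures, with a reference drug as positive control. Antiparasitic potency is reported as IC50.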

[2] = tested on: Trypanosoma brucei brucei; test: WHO-TDR: Human African Trypanosomiasis (HAT); format: functional, organism-based; conditions: Squib-427
Method in brief: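 Screening used a 10,000-compound diverse library supplied by Life Chemicals and filtered for drug-likeness and reactive groups. Whole bloodstream-form parasites of Trypanosoma brucei Squib 427 strain were assayed according to previously published standard procedures, with reference drugs as positive controls. The reported measure is IC50, reflecting antiparasitic potency.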

Leishmania infantum = test: WHO-TDR: Leishmaniasis; format: functional, organism-based, Mus musculus; conditions: Macrophage
Method in brief: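 The screened collection came from Life Chemicals: 10,000 diverse compounds selected after filtering for drug-likeness and reactive groups. Each was tested in a whole-organism assay against Leishmania infantum MHOM/MA(BE)/67 amastigotes inside murine peritoneal macrophages, using previously published standard procedures and a reference drug as positive control. Results are IC50 values for antiparasitic potency.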

Schistosoma mansoni = test: WHO-TDR: Schistosomiasis; format: functional; design: concentration or dose not given beside the values
Method in brief: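 A diverse library of 10,000 compounds from Life Chemicals, filtered for drug-likeness and reactive groups, was screened against whole larval and/or adult Schistosoma mansoni worms of the Puerto Rican strain. Previously published standard procedures were followed, with a reference drug as positive control. Activity is given as percent inhibition and as IC50.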

Onchocerca ochengi [3] = test: (§1) WHO-TDR: Onchocerciasis; format: functional; design: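 at 12.5 µM on microfilariae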
Method in brief: (§2)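 A diverse library of 10,000 compounds from Life Chemicals, filtered for drug-likeness and reactive groups, was screened against whole microfilariae of Onchocerca ochengi or Onchocerca lienalis. These animal pathogens served as stand-ins for the human parasite. Activity is given as percent inhibition and as IC50.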

Brugia malayi [4] = test: (§3) WHO-TDR: Lymphatic Filariasis; format: functional; design: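 tested at 10 µM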
Method in brief: (§4)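 A diverse library of 10,000 compounds from Life Chemicals was screened against Brugia malayi microfilariae in a whole-organism assay. The library had been filtered for drug-likeness and reactive groups. Activity is given as percent inhibition and as IC50.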

Brugia malayi [5] = test: as §3; format: functional; design: concentration or dose not given beside the values; method in brief: as §4; remark: listed apart in the source
Onchocerca lienalis = test: as §1; format: functional; design: concentration or dose not given beside the values; method in brief: as §2;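 also: at 12.5 µM on microfilariae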
Brugia malayi [6] = test: as §3; format: functional, organism-based; method in brief: as §4
Onchocerca ochengi [7] = test: as §1; format: functional; design: concentration or dose not given beside the values; method in brief: as §2; remark: listed apart in the source

Row | Compound | IC50 [1] [µg/mL] | IC50 (Plasmodium falciparum K1) [µg/mL] | IC50 (Trypanosoma cruzi) [µg/mL] | IC50 [2] [µg/mL] | IC50 (Leishmania infantum) [µg/mL] | % Inhibition (Schistosoma mansoni) [%] | % Inhibition (Onchocerca ochengi [3]) [%] | % Inhibition (Brugia malayi [4]) [%] | % Inhibition (Brugia malayi [5]) [%] | % Inhibition (Onchocerca lienalis) [%] | pIC50 (Brugia malayi [6]) | % Inhibition (Onchocerca ochengi [7]) [%]
1 | O=C(C1CCCC1)N1CCc2ccc(NS(=O)(=O)c3ccc4c(c3)OCCO4)cc21 | > 12.9 | > 12.9 | > 12.9 | > 12.9 | 0.416 (≈ 0.971 µM) | 0 | 0 | 0 | 0 | – | – | –
2 | CCN1CCc2c(sc(NC(=O)c3ccccc3)c2-c2nc3ccccc3s2)C1 | 3.75 (≈ 8.94 µM) | 2.17 (≈ 5.17 µM) | 0.514 (≈ 1.23 µM) | 1.22 (≈ 2.91 µM) | 4.43 (≈ 10.6 µM) | 25 | – | 0 | 0 | 0 | – | –
3 | COc1ccc2nc(N(CCCN(C)C)C(=O)CCCSc3ccccc3)sc2c1 | 4.06 (≈ 9.16 µM) | 3.35 (≈ 7.55 µM) | 2.53 (≈ 5.71 µM) | 0.455 (≈ 1.03 µM) | 4.66 (≈ 10.5 µM) | 0 | – | 0 | 0 | 12.34 | – | –
4 | O=C(C1CC1)N1CCc2ccc(NS(=O)(=O)c3ccc4c(c3)CCCC4)cc21 | 1.28 (≈ 3.24 µM) | > 11.9 | 0.829 (≈ 2.09 µM) | 3.85 (≈ 9.71 µM) | > 11.9 | 0 | 0 | 0 | 0 | – | – | –
5 | CC(C)N1CCc2c(sc(NC(=O)COc3ccc(Cl)cc3Cl)c2C(N)=O)C1 | 3.18 (≈ 7.19 µM) | 3.35 (≈ 7.57 µM) | 0.595 (≈ 1.35 µM) | 4.6 (≈ 10.4 µM) | 0.465 (≈ 1.05 µM) | 0 | – | 33.33 | 0 | 20 | – | –
6 | CCOC(=O)c1c(NC(=O)c2cccc(C(F)(F)F)c2)sc2c1CCN(C)C2 | > 13.5 | > 13.5 | 4.8 (≈ 11.6 µM) | 0.341 (≈ 0.826 µM) | 4.84 (≈ 11.7 µM) | 0 | – | 33.33 | 0 | 0 | – | –
7 | CCOC(=O)c1c(NC(=O)c2sc3ccccc3c2Cl)sc2c1CCN(C)C2 | 3.6 (≈ 8.29 µM) | > 14.1 | 0.568 (≈ 1.31 µM) | 1.95 (≈ 4.49 µM) | 4.58 (≈ 10.5 µM) | 0 | – | 33.33 | 33.33 | 0 | – | –
8 | N#Cc1cnc2c(F)cccc2c1Nc1ccc(Br)cc1 | > 11.4 | > 11.4 | > 11.4 | > 11.4 | > 11.4 | 0 | 100 | 0 | 0 | – | – | –
9 | CCCC(=O)Nc1nnc(-c2ccc(C)cc2)s1 | > 7.84 | > 7.84 | > 7.84 | > 7.84 | > 7.84 | 0 | – | 0 | 100 | 0 | – | –
10 | Cc1ccc(-n2ccnc2N2CCN(C(=O)c3ccccc3SC(F)F)CC2)cc1 | 13.9 (≈ 32.6 µM) | 3.65 (≈ 8.53 µM) | 0.531 (≈ 1.24 µM) | 4.57 (≈ 10.7 µM) | > 13.9 | 58.3 | 100 | 0 | 0 | – | – | –
11 | c1ccc2c(CCNc3[nH]cnc4ncnc3-4)c[nH]c2c1 | 1.91 (≈ 6.87 µM) | > 8.35 | 0.588 (≈ 2.11 µM) | > 8.35 | > 8.35 | 0 | – | 0 | 0 | 13.4 | – | –
12 | CCC(=O)c1c(NC(=O)c2ccc(C)cc2)sc2c1CCN(CC)C2 | > 11.8 | 1.87 (≈ 5.24 µM) | 0.479 (≈ 1.34 µM) | 0.321 (≈ 0.9 µM) | 2.32 (≈ 6.51 µM) | 0 | – | 33.33 | 33.33 | 0 | – | –
13 | COc1cccc2c1CCN(Cc1ccc(Cl)cc1)C2=O | > 9.05 | > 9.05 | 2.48 (≈ 8.23 µM) | > 9.05 | > 9.05 | 0 | – | 100 | – | 40 | 5.45 | –
14 | CN1CCc2c(OCC(=O)N3N=C(c4cccs4)CC3c3ccc(F)cc3)cccc2C1=O (stereo unspecified) | > 13.9 | 7.38 (≈ 15.9 µM) | 2.3 (≈ 4.96 µM) | 4.45 (≈ 9.6 µM) | 0.947 (≈ 2.04 µM) | 0 | – | 90 | 0 | 0 | – | –
15 | COc1ccc(CC(=O)NCCS(=O)(=O)N2CCN(c3ncccn3)CC2)cc1OC | > 13.5 | > 13.5 | > 13.5 | > 13.5 | 0.437 (≈ 0.972 µM) | 33.3 | 0 | 0 | 0 | – | – | –
16 | CC(C)N1CCc2c(sc(NC(=O)c3sc4ccccc4c3Cl)c2C(N)=O)C1 | 4.25 (≈ 9.8 µM) | > 14.1 | 0.552 (≈ 1.27 µM) | 2.02 (≈ 4.65 µM) | 0.457 (≈ 1.05 µM) | 0 | – | 33.33 | 0 | 0 | – | –
17 | CC(C)(C)c1ccc(-c2csc(NC(=O)c3ccc4ncsc4c3)n2)cc1 | 7.77 (≈ 19.7 µM) | 2.77 (≈ 7.04 µM) | 0.891 (≈ 2.26 µM) | 3.46 (≈ 8.8 µM) | 4.24 (≈ 10.8 µM) | 0 | – | 50 | 0 | 33.3 | – | –
18 | CN(c1ccccc1)c1nnc(-c2ccc(NC(=O)Cc3cccs3)cc2)s1 | > 12.2 | > 12.2 | > 12.2 | > 12.2 | 3.95 (≈ 9.71 µM) | – | 100 | 0 | 25 | – | – | –
19 | CN1CCc2c(sc(NC(=O)C3COc4ccccc4O3)c2-c2nc3ccccc3s2)C1 (stereo unspecified) | 5.39 (≈ 11.6 µM) | 3.38 (≈ 7.29 µM) | 2.48 (≈ 5.35 µM) | 0.48 (≈ 1.04 µM) | 4.86 (≈ 10.5 µM) | 0 | – | 33.33 | 66.67 | 0 | – | –
20 | Cc1cc(NC(=O)C2CCCN(S(=O)(=O)c3ccccc3)C2)on1 (stereo unspecified) | > 10.5 | > 10.5 | > 10.5 | > 10.5 | 0.339 (≈ 0.97 µM) | 41.7 | 0 | 0 | 0 | – | – | –
21 | O=C(Nc1ccc(C(F)(F)F)cc1)N1CCN(Cc2nnnn2-c2ccccc2)CC1 | > 12.9 | > 12.9 | > 12.9 | 6.01 (≈ 13.9 µM) | > 12.9 | – | 100 | 0 | 0 | – | – | –
22 | O=C(NCCn1nc(-c2ccco2)ccc1=O)C1c2ccccc2Oc2ccccc21 | > 12.4 | > 12.4 | > 12.4 | > 12.4 | 1.84 (≈ 4.46 µM) | 0 | 0 | – | – | – | – | 0
23 | O=S(=O)(Nc1nc2c(Cl)cccc2s1)c1ccc(Cl)cc1 | > 10.8 | > 10.8 | 10.2 (≈ 28.4 µM) | > 10.8 | > 10.8 | 0 | 100 | – | – | – | – | 0
24 | CCOc1ccc(N2CC(CNS(=O)(=O)c3cccc(C(F)(F)F)c3)CC2=O)cc1 (stereo unspecified) | > 13.3 | > 13.3 | > 13.3 | > 13.3 | > 13.3 | 0 | 100 | – | – | – | – | 0

Source: ChEMBL document CHEMBL2093137, “WHO-TDR NTD Screening”
